Series [1] relates to HeLa cells. As to the kind of experiment: Rescue of DNMDP induced cytotoxicity. The series is classed as cell-based, human. The settings on record: 48 hours; for competition with DNMDP (rescue): up to 10 µM; for rank in bioactives screen for rescue of cell death induced by DNMDP: 20 µM compound with 30 nM DNMDP, 1600 compounds; for rescue of DNMDP cytotoxicity: DNMDP in combination, dose response. In short, it runs like this:
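HeLa cells (1000/well, 384-well) in DMEM with 10% FBS and 1% Pen/Strep. 24 h after plating, 1600 bioactives added at 20 µM together with cytotoxic agent at 30 nM final; 48 h incubation. Follow-up combinations used indicated PDE3/pan-PDE inhibitor concentrations with single data points. CellTiter-Glo viability expressed as percentage of untreated DMSO control.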

Series [2] has as its system HeLa cells. The series is described as follows: Compound sensitivity testing. The series is classed as cell-based, human. The settings on record: for activity compared with (R)-DNMDP: cell viability, (R)-des-nitro analogues. Put shortly:
(§1)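 Cells per 384-well: A549 1000 (RPMI), HeLa 1000 (DMEM), MCF-7 500 (DMEM), PC3 4000 (F12-K), NCI-H2122 1000 (RPMI), NCI-H1563 1500 (RPMI); all with 10% FBS. Test compound added 24 h after plating, 48 h exposure. Readout: 25% CellTiter-Glo in PBS, 10 min, luminescence, normalized to DMSO. Dose curves: mean of 8 replicates ± s.d.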

The target in the next series is PDE3A (Homo sapiens, UniProt Q14432). As to the kind of experiment: Linker-affinity purification with DNMDP-2L resin and PDE3A immunoblot. The class given is binding. The settings on record: HeLa cell lysate, 10 µM competitor. In short, it runs like this: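 200 µg lysate incubated 4 h with resin-coupled linker analogue, competitor compounds added beforehand. Three washes in buffer with 10 µM compound. Bound protein resolved by SDS-PAGE; anti-PDE3A immunoblot (1:1000, overnight, 4 °C); infrared detection.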
A general note: Immunoblotting shows a protein as a band on a membrane.

The next series relates to PDE3. Conditions: read-out: PDE3 IC50; cited from earlier work.
The subject of the next series is NCI-H2122 cells. The series is described as follows: Compound sensitivity testing. Conditions: Homo sapiens, NCI-H2122, 48 h. The class given is cell-based. Put shortly:
as §1

A further series concerns A549 cells. The series is described as follows: Cell viability. The series is classed as cell-based. The settings on record: Homo sapiens, A549, 48 h. Put shortly:
as §1

A further series relates to NCI-H1563 cells. The series is described as follows: Compound sensitivity testing. The series is classed as cell-based. The settings on record: Homo sapiens, NCI-H1563, 48 h. Put shortly: as §1
In series [3] the test system is PDE3A complex with V5-tagged SIRT7 and SLFN12. As to the kind of experiment: PDE3A immunoprecipitation and V5 immunoblot. The series is classed as cell-based, human. The settings on record: HeLa, 10 µM, 4 hours, co-immunoprecipitation. In short, it runs like this:
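HeLa cells transfected with V5-tagged SIRT7, SLFN12 or GFP constructs. At 72 h, treated 4 h with 10 µM test compound or trequinsin. Lysis in ModRipa (1% NP-40, 50 mM Tris-HCl pH 7.8, 150 mM NaCl, 0.1% deoxycholate, 1 mM EDTA). 2 mg lysate with 1 µg anti-PDE3A overnight at 4 °C, then Protein A/G beads 1 h. LDS elution; immunoblots for V5 (1:5000) and PDE3A (1:1000).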

Series [4] deals with 766 genomically characterized cancer cell lines. The series is described as follows: Large-scale cell-line viability measurements. The class given is cell-based, human. The settings on record: of 766 cancer cell lines, 72 hours, 66.4 µM to 2 nM. Put shortly:
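500 cells/well in 1536-well plates, each line in its preferred medium; overnight incubation. Test compound acoustically dispensed at 16 concentrations, 66.4 µM–2 nM, 2-fold steps, in duplicate. After 72 h, ATP measured by CellTiter-Glo, normalized to media-only and DMSO wells. Curves fit to 2- or 3-parameter sigmoids. Sensitivity metric: AUC of optimal 8-point curve by numeric integration.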

In another series the test system is NCI-H1734 cells. As to the kind of experiment: Cell viability. The series is classed as cell-based, human. The settings on record: NCI-H1734 versus A549, 48 hours.
Series [5] relates to HeLa cells. As to the kind of experiment: Caspase activity. The series is classed as cell-based, human. Conditions: 48 hours (caspase), 36 hours (PARP). Put shortly: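 HeLa cells (1000/well, 384-well) in growth medium with 10% FBS; test compound added 24 h after plating. Caspase: 48 h exposure, Caspase-Glo added, luminescence read. PARP: 36 h exposure to test compound or staurosporine; NP-40 lysis; immunoblot for PARP (1:1000) and actin (1:20,000), infrared imaging.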

Another series concerns MCF7 cells. The series is described as follows: Compound sensitivity testing. The class given is cell-based. The settings on record: Homo sapiens, MCF7, 48 h. Put shortly:
as §1

The subject of a further series is PC3 cells. As to the kind of experiment: Compound sensitivity testing. The series is classed as cell-based. Conditions: Homo sapiens, PC-3, 48 h. In short, it runs like this:
as §1

For the next series, the target named is 234 kinases. As to the kind of experiment: Millipore KinaseProfiler panel. The series is classed as biochemical, human. Conditions: 10 µM DNMDP.

pEC50, pIC50: −log10 of the molar value.

PDE3A, sequence (Q14432 whole entry): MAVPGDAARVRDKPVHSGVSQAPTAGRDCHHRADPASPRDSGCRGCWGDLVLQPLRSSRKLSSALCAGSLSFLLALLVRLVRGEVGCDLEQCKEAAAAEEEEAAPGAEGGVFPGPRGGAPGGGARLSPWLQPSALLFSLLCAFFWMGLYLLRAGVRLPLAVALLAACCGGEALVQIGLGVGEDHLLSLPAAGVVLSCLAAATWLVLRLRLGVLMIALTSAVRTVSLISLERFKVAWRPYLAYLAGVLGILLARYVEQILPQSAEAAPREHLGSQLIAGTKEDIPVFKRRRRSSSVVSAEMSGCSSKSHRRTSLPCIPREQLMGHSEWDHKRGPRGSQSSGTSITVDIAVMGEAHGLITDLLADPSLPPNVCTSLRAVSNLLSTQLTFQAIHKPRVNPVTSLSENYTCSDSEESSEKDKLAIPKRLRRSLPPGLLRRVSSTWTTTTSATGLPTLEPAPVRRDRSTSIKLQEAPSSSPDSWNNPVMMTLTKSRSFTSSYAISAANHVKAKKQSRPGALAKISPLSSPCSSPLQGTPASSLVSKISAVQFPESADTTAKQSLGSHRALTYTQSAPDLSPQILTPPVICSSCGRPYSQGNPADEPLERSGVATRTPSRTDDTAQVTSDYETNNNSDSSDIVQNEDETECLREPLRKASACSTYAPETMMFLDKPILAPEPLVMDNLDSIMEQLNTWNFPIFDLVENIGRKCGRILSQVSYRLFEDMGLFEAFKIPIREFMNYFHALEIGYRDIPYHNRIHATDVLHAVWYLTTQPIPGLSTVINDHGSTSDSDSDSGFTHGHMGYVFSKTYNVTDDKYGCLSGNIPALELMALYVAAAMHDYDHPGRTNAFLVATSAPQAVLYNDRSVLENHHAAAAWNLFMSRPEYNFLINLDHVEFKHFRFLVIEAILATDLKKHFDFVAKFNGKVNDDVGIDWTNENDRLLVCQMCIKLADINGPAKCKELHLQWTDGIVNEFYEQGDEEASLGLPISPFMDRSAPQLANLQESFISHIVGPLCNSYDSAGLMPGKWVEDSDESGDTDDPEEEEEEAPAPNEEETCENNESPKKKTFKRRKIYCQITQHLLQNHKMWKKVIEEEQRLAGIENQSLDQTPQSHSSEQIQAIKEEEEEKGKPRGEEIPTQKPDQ

With `CC(C)C(=O)c1c(C(C)C)nn2ccccc12` [idubilast], in the series on HeLa cells [1], the “competition with DNMDP (rescue)” value is reported as “not effective competitors”.

Regarding `CCN(CC)c1ccc(C2=NNC(=O)C[C@H]2C)cc1` [DNMDP-2], the “activity compared with (R)-DNMDP” value in the series on HeLa cells [2] was “tested similarly to (R)-DNMDP”.

Regarding `CCCc1nc(C)c2c(=O)[nH]c(-c3cc(S(=O)(=O)N4CCN(CC)CC4)ccc3OCC)nn12` [vardenafil], in the series on HeLa cells [1], the “competition with DNMDP (rescue)” value is listed as “not effective competitors”.

For `Cc1[nH]c(=O)c(C#N)cc1-c1ccncc1` [milrinone], in the series on HeLa cells [1], the “rank in bioactives screen for rescue of cell death induced by DNMDP” value (“rank in bioactives screen for rescue” below) was “three most potent compounds” and the “rescue of DNMDP cytotoxicity” value is “able to rescue DNMDP cytotoxicity in a dose-dependent manner”.

Turning to `CCCc1nn(C)c2c(=O)[nH]c(-c3cc(S(=O)(=O)N4CCN(C)CC4)ccc3OCC)nc12` [sildenafil], the “competition with DNMDP (rescue)” value in the series on HeLa cells [1] was “not effective competitors”.

Take `O=C1CCc2cc(OCCCCc3nnnn3C3CCCCC3)ccc2N1` [cilostazol]: the “rank in bioactives screen for rescue” value in the series on HeLa cells [1] is recorded as “three most potent compounds”.

Take `CCN(CC)c1ccc(C2=NNC(=O)CC2C)cc1` (stereo not shown) [DNMDP-3]: in the series with HeLa cells [2], the “activity compared with (R)-DNMDP” value is “tested similarly to (R)-DNMDP”.

By pIC50 is commonly meant −log10 of the IC50, conventionally taken in molar units. Take `COc1cc2c(cc1OC)-c1c/c(=N\c3c(C)cc(C)cc3C)n(C)c(=O)n1CC2` [trequinsin]: the “blocking of PDE3A binding to the tethered linker analogue” value at PDE3A is listed as “blocked”. The “effect on HeLa cell viability” value in the series with HeLa cells [2] (HeLa, up to 10 µM, 48 hours) was “did not affect HeLa cell viability in any detectable way”. The negative logarithm of the IC50 (pIC50) with PDE3 was 9.60.

As to `C[C@@H]1CC(=O)NN=C1c1ccc(NN=C(C#N)C#N)cc1` [levosimendan], in the series on HeLa cells [1], the “rank in bioactives screen for rescue” value is “three most potent compounds” and the “rescue of DNMDP cytotoxicity” value was “able to rescue DNMDP cytotoxicity in a dose-dependent manner”.

Turning to `OCCN(CCO)c1nc(N2CCCCC2)c2nc(N(CCO)CCO)nc(N3CCCCC3)c2n1` [dipyridamole], the “competition with DNMDP (rescue)” value in the series with HeLa cells [1] is listed as “not effective competitors”.

Take `CCN(CCOCCOCCNC(=O)OC(C)(C)C)c1ccc(C2=NNC(=O)C[C@H]2C)cc1` [DNMDP-2L]: the “rescue of DNMDP cytotoxicity” value in the series with HeLa cells [1] is “same DNMDP cytotoxicity rescue phenotype as non-cytotoxic PDE3 inhibitors”.

What is called pEC50 is −log10 of the EC50, conventionally taken in molar units. A high value points to a low EC50. In turn, `CCN(CC)c1ccc(C2=NNC(=O)CC2C)cc1[N+](=O)[O-]` (stereo not shown) [DNMDP, 6-(4-(diethylamino)-3-nitrophenyl)-5-methyl-4,5-dihydropyridazin-3(2H)-one] gave an EC70 concentration in the series with HeLa cells [2] (HeLa, 48 hours) of 0.03 µM. In addition, the pEC50 in the series on HeLa cells [2] (Homo sapiens, HeLa, 48 h) was 7.00 to 8.00; with NCI-H2122 cells, 7.00 to 8.00; with A549 cells, < 6.00; in the series on NCI-H1563 cells it was 7.00 to 8.00; in the series with MCF7 cells it was < 6.00; in the series with PC3 cells it was < 6.00. In addition, the “complex formation of V5-tagged SIRT7 and SLFN12 with PDE3A” value in [3] is “enhanced complex formation”. Also, the “number of cell lines sensitive with a robust Z-score lower than -4” value in series [4] is recorded as 22 cell lines. Further, the “selective toxicity in dose-response retest” value in the series on NCI-H1734 cells is “specifically toxic to the NCI-H1734 cell line”. The “induction of apoptosis (caspase activity, PARP cleavage)” value in the series with HeLa cells [5] was “undergo apoptosis”. For the same molecule, the “kinase inhibition across 234 kinases” value at 234 kinases is listed as “no kinase inhibition”.

`CN(C(=O)CCCOc1ccc2[nH]c(=O)ccc2c1)C1CCCCC1` [cilostamide]: in the series with HeLa cells [1], the “rescue of DNMDP cytotoxicity” value was “able to rescue DNMDP cytotoxicity in a dose-dependent manner”.

(Values after paper PMC4718766 (Nature chemical biology, 2015).)
